Assay results published in ChEMBL document CHEMBL4406821, “Novel dual inhibitors targeting CDK4 and VEGFR2 synergistically suppressed cancer progression and angiogenesis” (Eur J Med Chem, 2019).
Calls of active or inactive are those of the source. The rule behind the calls is not given here.

What was measured:
[1] = target: Rhodopsin kinase GRK7 (Homo sapiens) (UniProt Q8WTQ7); assay: Inhibition of recombinant human full length GRK7 at 1 uM using casein as substrate incubated for 40 mins in presence of [gamma-33P]-ATP by scintillation counting method relative to control
Sequence of Rhodopsin kinase GRK7 (Homo sapiens) (Q8WTQ7 whole entry): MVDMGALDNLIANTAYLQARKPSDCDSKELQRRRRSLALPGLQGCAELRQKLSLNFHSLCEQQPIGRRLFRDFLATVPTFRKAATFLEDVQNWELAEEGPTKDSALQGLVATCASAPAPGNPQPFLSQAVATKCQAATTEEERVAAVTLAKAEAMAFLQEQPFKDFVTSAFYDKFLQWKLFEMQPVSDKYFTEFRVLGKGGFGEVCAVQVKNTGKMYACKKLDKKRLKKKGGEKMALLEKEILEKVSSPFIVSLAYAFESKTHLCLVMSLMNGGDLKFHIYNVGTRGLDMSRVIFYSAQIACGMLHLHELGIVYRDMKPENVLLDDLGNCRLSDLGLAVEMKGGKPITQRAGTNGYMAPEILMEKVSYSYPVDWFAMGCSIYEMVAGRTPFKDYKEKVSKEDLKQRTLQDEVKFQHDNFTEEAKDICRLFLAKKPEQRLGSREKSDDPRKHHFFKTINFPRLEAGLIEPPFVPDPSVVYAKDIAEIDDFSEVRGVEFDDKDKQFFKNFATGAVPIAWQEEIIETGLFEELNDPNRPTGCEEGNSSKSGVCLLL

[2] = system: MDA-MB-231; assay: Induction of cell cycle arrest in human MDA-MB-231 cells assessed as accumulation in G2/M phase at 20 to 40 nM incubated for 36 hrs by propidium iodide staining based flow cytometry; type: functional
In short: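 Cells were treated with graded concentrations for 36 h, then fixed overnight in 70% ice-cold ethanol at 4°C and resuspended in PBS. Staining used 50 µg/ml PI plus 5 µg/ml RNase at 37°C for 30 min. DNA content was analysed by FACS to give G0/G1, S and G2/M fractions.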

[3] = target: Ribosomal protein S6 kinase alpha-4 (Homo sapiens) (UniProt O75676); assay: Inhibition of recombinant human MSK2 (2 to end residues) at 1 uM using GRPRTSSFAEGKK as substrate incubated for 40 mins in presence of [gamma-33P]-ATP by scintillation counting method relative to control
[4] = target: Mitogen-activated protein kinase kinase kinase 20 (Homo sapiens) (UniProt Q9NYL2); assay: Inhibition of recombinant human full length ZAK at 1 uM using MBP as substrate incubated for 40 mins in presence of [gamma-33P]-ATP by scintillation counting method relative to control
Sequence of Mitogen-activated protein kinase kinase kinase 20 (Homo sapiens) (Q9NYL2 2-800 limits assumed): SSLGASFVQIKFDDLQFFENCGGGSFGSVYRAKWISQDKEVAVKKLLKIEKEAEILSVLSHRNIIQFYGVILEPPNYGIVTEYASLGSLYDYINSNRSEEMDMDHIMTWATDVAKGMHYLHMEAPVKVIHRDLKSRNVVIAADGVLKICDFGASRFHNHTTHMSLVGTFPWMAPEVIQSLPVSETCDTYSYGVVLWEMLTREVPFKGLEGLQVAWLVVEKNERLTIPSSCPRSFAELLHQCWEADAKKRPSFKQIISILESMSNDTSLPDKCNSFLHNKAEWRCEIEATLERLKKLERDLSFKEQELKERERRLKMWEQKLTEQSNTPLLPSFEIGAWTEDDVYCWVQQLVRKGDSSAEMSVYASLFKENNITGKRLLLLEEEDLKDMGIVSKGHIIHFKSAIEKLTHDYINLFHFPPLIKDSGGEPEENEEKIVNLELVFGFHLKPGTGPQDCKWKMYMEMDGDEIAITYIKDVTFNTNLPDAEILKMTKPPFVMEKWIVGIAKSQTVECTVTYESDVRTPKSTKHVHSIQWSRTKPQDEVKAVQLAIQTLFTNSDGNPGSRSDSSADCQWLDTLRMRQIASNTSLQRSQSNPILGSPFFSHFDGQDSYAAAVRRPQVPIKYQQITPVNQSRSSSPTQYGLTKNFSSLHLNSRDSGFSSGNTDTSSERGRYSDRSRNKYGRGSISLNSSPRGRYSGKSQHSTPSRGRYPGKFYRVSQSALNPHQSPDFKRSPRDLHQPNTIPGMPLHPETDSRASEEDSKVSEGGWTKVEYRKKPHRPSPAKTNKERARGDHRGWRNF

[5] = target: [Pyruvate dehydrogenase (acetyl-transferring)] kinase isozyme 2, mitochondrial (Homo sapiens) (UniProt Q15119); assay: Inhibition of recombinant human PDHK2 at 1 uM incubated for 40 mins in presence of [gamma-33P]-ATP by scintillation counting method relative to control
In short: (§1)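 Tested at a single 1 uM in an outsourced commercial kinase-profiling panel, read as percent inhibition. Each value is the mean of two independent experiments.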

[6] = system: Serine/threonine-protein kinase Chk2 (Homo sapiens), O96017 [I157T]; assay: Inhibition of recombinant human CHK2 I157T mutant (5 to end residues) at 1 uM using KKKVSRSGLYRSP as substrate incubated for 40 mins in presence of [gamma-33P]-ATP by scintillation counting method relative to control
In short: (§2)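 Kinase panel profiling at 1 μM performed by Eurofins KinaseProfiler; percent inhibition reported as mean of two independent experiments.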

[7] = target: Tyrosine-protein kinase Blk (Homo sapiens) (UniProt P51451); assay: Inhibition of recombinant full length human BLK at 1 uM using poly(Glu, Tyr) 4:1 as substrate incubated for 40 mins in presence of [gamma-33P]-ATP by scintillation counting method relative to control; in short: as §2
[8] = target: CDK4/Cyclin D3 (Homo sapiens) (UniProt P11802+P30281); assay: Inhibition of recombinant human full length CDK4/cyclinD3 at 1 uM using Rb fragment as substrate incubated for 40 mins in presence of [gamma-33P]-ATP by scintillation counting method relative to control; type: protein-complex assay
[9] = target: Serine/threonine-protein kinase TAO3 (Homo sapiens) (UniProt Q9H2K8); assay: Inhibition of recombinant human TAO3 (1 to 411 residues) at 1 uM using myelin basic protein as substrate incubated for 40 mins in presence of [gamma-33P]-ATP by scintillation counting method relative to control
[10] = target: Serine/threonine-protein kinase SIK2 (Homo sapiens) (UniProt Q9H0K1); assay: Inhibition of recombinant human SIK2 (1 to 276 residues) at 1 uM using KKKVSRSGLYRSPSMPENLNRPR as substrate incubated for 40 mins in presence of [gamma-33P]-ATP by scintillation counting method relative to control
[11] = target: Fibroblast growth factor receptor 2 (Homo sapiens) (UniProt P21802); assay: Inhibition of recombinant human FGFR2 (456 to 770 residues) at 1 uM using poly(Glu, Tyr) 4:1 as substrate incubated for 40 mins in presence of [gamma-33P]-ATP by scintillation counting method relative to control
Sequence of Fibroblast growth factor receptor 2 (Homo sapiens) (P21802 22-821 limits assumed): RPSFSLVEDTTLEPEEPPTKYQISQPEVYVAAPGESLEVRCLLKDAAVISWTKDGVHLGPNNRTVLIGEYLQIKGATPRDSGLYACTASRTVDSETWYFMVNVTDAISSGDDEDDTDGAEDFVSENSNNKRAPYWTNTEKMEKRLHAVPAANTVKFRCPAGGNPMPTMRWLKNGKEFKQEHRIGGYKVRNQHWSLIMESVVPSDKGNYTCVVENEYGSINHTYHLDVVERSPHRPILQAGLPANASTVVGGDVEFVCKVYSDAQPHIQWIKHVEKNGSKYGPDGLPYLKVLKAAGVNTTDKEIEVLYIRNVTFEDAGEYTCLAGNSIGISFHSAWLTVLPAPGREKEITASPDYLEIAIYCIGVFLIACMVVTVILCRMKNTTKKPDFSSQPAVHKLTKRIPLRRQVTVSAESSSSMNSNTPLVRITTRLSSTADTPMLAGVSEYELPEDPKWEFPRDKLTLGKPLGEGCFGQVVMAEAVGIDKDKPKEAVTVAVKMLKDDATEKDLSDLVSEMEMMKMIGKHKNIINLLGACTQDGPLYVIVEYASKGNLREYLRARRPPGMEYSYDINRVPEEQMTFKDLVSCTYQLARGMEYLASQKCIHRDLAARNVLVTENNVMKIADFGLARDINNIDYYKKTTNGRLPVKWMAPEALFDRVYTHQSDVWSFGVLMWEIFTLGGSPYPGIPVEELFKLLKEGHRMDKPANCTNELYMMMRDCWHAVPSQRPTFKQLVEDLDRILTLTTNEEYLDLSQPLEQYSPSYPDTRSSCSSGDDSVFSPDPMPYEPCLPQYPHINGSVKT

[12] = target: NUAK family SNF1-like kinase 2 (Homo sapiens) (UniProt Q9H093); assay: Inhibition of recombinant human full length NUAK2 at 1 uM using KKKVSRSGLYRSPSMPENLNRPR as substrate incubated for 40 mins in presence of [gamma-33P]-ATP by scintillation counting method relative to control
Sequence of NUAK family SNF1-like kinase 2 (Homo sapiens) (Q9H093 whole entry): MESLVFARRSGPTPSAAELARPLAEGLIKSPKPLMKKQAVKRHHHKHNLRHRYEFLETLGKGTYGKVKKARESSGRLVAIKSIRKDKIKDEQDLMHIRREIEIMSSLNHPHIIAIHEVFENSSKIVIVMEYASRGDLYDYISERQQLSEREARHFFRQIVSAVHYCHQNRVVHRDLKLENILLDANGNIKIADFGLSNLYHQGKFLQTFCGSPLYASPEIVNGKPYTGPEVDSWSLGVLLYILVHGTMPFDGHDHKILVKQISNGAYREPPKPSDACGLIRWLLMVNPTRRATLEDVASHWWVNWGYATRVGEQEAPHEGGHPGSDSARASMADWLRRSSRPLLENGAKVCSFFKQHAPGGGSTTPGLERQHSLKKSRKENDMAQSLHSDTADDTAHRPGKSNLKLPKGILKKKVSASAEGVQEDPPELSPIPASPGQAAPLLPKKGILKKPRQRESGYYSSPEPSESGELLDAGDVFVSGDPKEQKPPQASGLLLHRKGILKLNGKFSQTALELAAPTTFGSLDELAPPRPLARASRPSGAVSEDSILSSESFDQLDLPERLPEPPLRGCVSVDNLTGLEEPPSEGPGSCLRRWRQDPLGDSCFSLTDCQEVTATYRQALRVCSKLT

[13] = target: Tyrosine-protein kinase SYK (Homo sapiens) (UniProt P43405); assay: Inhibition of recombinant human full length SYK at 1 uM using poly(Glu, Tyr) 4:1 as substrate incubated for 40 mins in presence of [gamma-33P]-ATP by scintillation counting method relative to control
[14] = target: Platelet-derived growth factor receptor alpha (Homo sapiens) (UniProt P16234); assay: Inhibition of recombinant human PDGFRalpha (550 to end residues) at 1 uM using poly(Glu, Tyr) 4:1 as substrate incubated for 40 mins in presence of [gamma-33P]-ATP by scintillation counting method relative to control; in short: as §1
Sequence of Platelet-derived growth factor receptor alpha (Homo sapiens) (P16234 whole entry): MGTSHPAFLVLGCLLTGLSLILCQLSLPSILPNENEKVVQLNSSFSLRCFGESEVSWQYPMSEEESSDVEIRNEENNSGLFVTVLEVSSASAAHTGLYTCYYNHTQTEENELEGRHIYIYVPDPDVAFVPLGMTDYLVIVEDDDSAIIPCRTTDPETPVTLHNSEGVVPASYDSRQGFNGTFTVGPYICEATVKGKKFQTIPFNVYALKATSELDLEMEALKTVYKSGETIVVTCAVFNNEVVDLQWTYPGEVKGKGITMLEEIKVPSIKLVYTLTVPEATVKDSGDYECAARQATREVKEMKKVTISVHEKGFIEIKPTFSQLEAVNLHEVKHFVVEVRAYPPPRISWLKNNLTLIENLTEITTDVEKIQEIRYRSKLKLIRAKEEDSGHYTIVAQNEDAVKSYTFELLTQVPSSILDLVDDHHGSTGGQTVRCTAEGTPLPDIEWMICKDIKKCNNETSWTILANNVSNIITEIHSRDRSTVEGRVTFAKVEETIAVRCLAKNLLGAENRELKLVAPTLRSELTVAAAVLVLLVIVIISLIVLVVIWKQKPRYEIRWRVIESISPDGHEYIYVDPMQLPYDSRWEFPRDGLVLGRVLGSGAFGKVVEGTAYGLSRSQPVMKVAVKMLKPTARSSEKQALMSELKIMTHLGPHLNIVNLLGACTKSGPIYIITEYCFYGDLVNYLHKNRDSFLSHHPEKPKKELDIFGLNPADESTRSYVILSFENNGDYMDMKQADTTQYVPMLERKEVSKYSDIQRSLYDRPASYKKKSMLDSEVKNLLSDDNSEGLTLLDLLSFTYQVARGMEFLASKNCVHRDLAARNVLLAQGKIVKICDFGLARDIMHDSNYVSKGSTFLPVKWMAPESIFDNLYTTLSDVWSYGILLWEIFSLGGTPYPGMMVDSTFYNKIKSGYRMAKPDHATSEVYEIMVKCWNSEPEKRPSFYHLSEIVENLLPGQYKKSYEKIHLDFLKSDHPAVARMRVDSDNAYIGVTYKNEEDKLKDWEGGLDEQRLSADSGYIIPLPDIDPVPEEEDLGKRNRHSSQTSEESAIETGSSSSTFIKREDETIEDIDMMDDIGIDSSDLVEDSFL

[15] = target: Serine/threonine-protein kinase VRK1 (Homo sapiens) (UniProt Q99986); assay: Inhibition of recombinant human VRK1 at 1 uM incubated for 40 mins in presence of [gamma-33P]-ATP by scintillation counting method relative to control
Sequence of Serine/threonine-protein kinase VRK1 (Homo sapiens) (Q99986 whole entry, the tested form may be a part): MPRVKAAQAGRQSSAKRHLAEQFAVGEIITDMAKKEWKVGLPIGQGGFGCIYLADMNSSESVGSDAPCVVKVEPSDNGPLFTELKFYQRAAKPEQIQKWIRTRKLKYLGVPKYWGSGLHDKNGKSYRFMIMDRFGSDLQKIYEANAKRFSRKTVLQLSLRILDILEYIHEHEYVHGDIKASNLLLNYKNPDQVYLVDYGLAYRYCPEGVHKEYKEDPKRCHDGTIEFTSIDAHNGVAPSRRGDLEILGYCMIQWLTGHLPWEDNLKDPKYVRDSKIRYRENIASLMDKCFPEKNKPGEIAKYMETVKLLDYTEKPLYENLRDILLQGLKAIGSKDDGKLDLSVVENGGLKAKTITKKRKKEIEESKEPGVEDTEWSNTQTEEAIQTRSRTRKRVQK

[16] = target: Tyrosine-protein kinase HCK (Homo sapiens) (UniProt P08631); assay: Inhibition of recombinant human HCK (230 to 497 residues) at 1 uM using GGMEDIYFEFMGGKKK as substrate incubated for 40 mins in presence of [gamma-33P]-ATP by scintillation counting method relative to control
Sequence of Tyrosine-protein kinase HCK (Homo sapiens) (P08631 2-526 limits assumed): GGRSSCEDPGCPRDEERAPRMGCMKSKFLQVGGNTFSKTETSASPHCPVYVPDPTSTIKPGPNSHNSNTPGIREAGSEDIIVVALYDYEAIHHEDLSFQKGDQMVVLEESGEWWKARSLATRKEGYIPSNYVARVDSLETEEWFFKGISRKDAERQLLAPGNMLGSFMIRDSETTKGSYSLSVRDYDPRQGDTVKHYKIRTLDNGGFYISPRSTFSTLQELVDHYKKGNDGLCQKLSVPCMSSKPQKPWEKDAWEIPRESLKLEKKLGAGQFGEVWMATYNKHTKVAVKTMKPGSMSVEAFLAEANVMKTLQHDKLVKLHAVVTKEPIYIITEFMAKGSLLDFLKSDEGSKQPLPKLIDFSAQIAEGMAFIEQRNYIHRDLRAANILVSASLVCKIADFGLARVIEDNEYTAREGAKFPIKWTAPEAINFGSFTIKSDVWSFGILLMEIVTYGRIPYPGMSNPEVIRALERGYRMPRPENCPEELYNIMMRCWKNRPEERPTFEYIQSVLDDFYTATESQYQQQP

[17] = target: Ephrin type-A receptor 4 (Homo sapiens) (UniProt P54764); assay: Inhibition of recombinant human EPhA4 (601 to 892 residues) at 1 uM using poly(Glu, Tyr) 4:1 as substrate incubated for 40 mins in presence of [gamma-33P]-ATP by scintillation counting method relative to control
[18] = Toxicity in BALB/c mouse assessed as effect on blood parameter by measuring eosinophils content at 40 mg/kg, po administered once two days for 4 times by hematology analyzer; conditions: in vivo
[19] = MRT (0 to t) in Sprague-Dawley rat at 10 mg/kg, iv by HPLC-MS analysis; type: ADME, organism-based; conditions: in vivo
[20] = system: SiHa; assay: Antitumor activity against human SiHa cells xenografted in NOD/SCID BALB/c mouse assessed as reduction in Ki67 expression at 40 mg/kg, po measured after 21 days by hematoxylin and eosin staining based immunohistochemistry; type: functional, organism-based
In short: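 Female NOD/SCID Balb/c mice, 6–8 weeks old, received 2×10^6 SiHa cells subcutaneously in the right flank. Once tumors reached 100 mm³, mice were randomized, 5 per group, and gavaged once daily for 21 days. Formalin-fixed, paraffin-embedded tumor sections were stained with Ki67 or CD31 antibody (1:100, 4 °C overnight), then biotin secondary and ABC-peroxidase/DAB, with hematoxylin counterstain.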

[21] = system: MDA-MB-231; assay: Induction of apoptosis in human MDA-MB-231 cells assessed as decrease in Bcl2 expression at 40 nM incubated for 48 hrs by Western blot analysis; type: functional, cell-based
In short: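 Cells were treated for 48 h, washed three times with PBS, and lysed in RIPA buffer. Immunoblots used anti-Rb, anti-phospho-Rb, anti-Ki67 and anti-Bcl-2 (each 1:1000), with β-actin as loading control.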

Cc1ccc(NC(=O)C2(C(=O)Nc3ccc(Nc4ncc(F)c(-c5cc(F)c6nc(C)n(C(C)C)c6c5)n4)cc3)CC2)cc1
inhibition [1]: 8% | Activity [2]: Active | inhibition [3]: 78% | inhibition [4]: 14% | inhibition [5]: 0% | inhibition [6]: 24% | inhibition [7]: 39% | inhibition [8]: 97% | inhibition [9]: 2% | inhibition [10]: 43% | inhibition [11]: 4% | inhibition [12]: 67% | inhibition [13]: 49% | inhibition [14]: 0% | inhibition [15]: 9% | inhibition [16]: 66% | inhibition [17]: 28% | Activity [18]: Non-Toxic | MRT last [19]: 2 h

COc1cc2nccc(Oc3ccc(NC(=O)C4(C(=O)Nc5ccc(F)cc5)CC4)cc3)c2cc1OC [CABOZANTINIB]
inhibition [20]: Active | Activity [21]: Active
